Measurements reported in publication PMC4682886 (ChemMedChem, 2015).

Assays:
[1] = tested on: C. albicans susceptible strain HLY4123; assay: Dose-response curves of test compounds against C. albicans with fluconazole; format: cell-based; conditions: for EC50: strain HLY4123, in the presence of fluconazole (0.25 μg/mL), mean ± SD of three independent experiments; for activity under the conditions of the assay: strain HLY4123, in combination with fluconazole
[2] = tested on: partially resistant clinical isolate of C. albicans CaCi-8; conditions: cited from earlier work; for active concentration: against CaCi-8 with fluconazole, none active below this, ref [48]–[50]
[3] = tested on: NIH 3T3 cells; assay: Cytotoxicity against NIH 3T3 cells; format: cell-based; conditions: concentrations up to 1.5 mM
Outline: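 Test compound applied to NIH 3T3 cells at concentrations up to 1.5 mM. Values are arithmetic means ± SD of three independent experiments.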

| Compound | EC50 [1] | also measured |
| --- | --- | --- |
| Cc1c(Cl)ccc2c1NC(=O)[C@@]21[C@H]2C(=O)N(c3ccc(F)cc3)C(=O)[C@H]2[C@H]2CN(C(=O)OC(C)(C)C)CCN21 (racemic) [Compound 15, (±)-tert-Butyl (3R,3a′R,3b′S,9a′S)-6-chloro-2′-(4-fluorophenyl)-7-methyl-1′,2,3′-trioxo-2′,3′,3a′,3b′,4′,6′,7′,9a′-octahydrospiro[indoline-3,9′-pyrrolo[3′,4′:3,4]pyrrolo[1,2-a]pyrazine]-5′(1′H)-carboxylate] | 37 ± 1 nM | – |
| Cc1cccc2c1NC(=O)[C@@]21[C@H]2C(=O)N(c3ccccc3)C(=O)[C@H]2[C@H]2CN(C(=O)OC(C)(C)C)CCN21 (racemic) [Compound 22, (±)-tert-Butyl (3R,3a′R,3b′S,9a′S)-7-methyl-1′,2,3′-trioxo-2′-phenyl-2′, 3′,3a′,3b′,4′,6′,7′,9a′-octahydrospiro[indoline-3,9′-pyrrolo[3′,4′:3,4]pyrrolo[1,2-a]pyrazine]-5′(1′H)-carboxylate] | 213 ± 80 nM | – |
| (±)-tert-Butyl (3R,3a′R,3b′S,9a′S)-2′-benzyl-1′,2,3′-trioxo-2′,3′,3a′,3b′, 4′,6′,7′,9a′-octahydrospiro[indoline-3,9′-pyrrolo[3′,4′:3,4]pyrrolo[1,2-a]pyrazine]-5′(1′H)-carboxylate [Compound 19] | > 100000 nM | – |
| COC(=O)Cn1nc(-c2cccc(OC)c2)c2ccccc21 [ML212] | – | active concentration [2]: ≥ 0.7 µM |
| CO[C@H](C(=O)N1CCN2[C@H](C1)[C@@H]1C(=O)N(c3ccccc3)C(=O)[C@@H]1[C@@]21C(=O)Nc2c1ccc(Cl)c2C)c1ccccc1 (racemic) [Compound 28, (±)-(3R,3a′R,3b′S,9a′S)-6-chloro-5′-((S)-2-methoxy-2-phenylacetyl)-7-methyl-2′-phenyl-3a′,4′,5′,6′,7′,9a′-hexahydrospiro [indoline-3,9′-pyrrolo[3′,4′:3,4]pyrrolo[1,2-a]pyrazine]-1′,2,3′(2′H, 3b′H)-trione] | 35 ± 7 nM | – |
| Cc1c(Cl)ccc2c1NC(=O)[C@@]21[C@H]2C(=O)N(c3cc(C(F)(F)F)cc(C(F)(F)F)c3)C(=O)[C@H]2[C@H]2CN(C(=O)OC(C)(C)C)CCN21 (racemic) [Compound 16, (±)-tert-Butyl (3R,3a′R,3b′S,9a′S)-2′-(3,5-bis(trifluoromethyl)phenyl)-6-chloro-7-methyl-1′,2,3′-trioxo-2′,3′,3a′,3b′,4′,6′,7′,9a′-octahydrospiro [indoline-3,9′-pyrrolo[3′,4′:3,4]pyrrolo[1,2-a]pyrazine]-5′(1′H)-carboxy late] | 23.7 ± 10 nM | – |
| O=C1[C@H]2[C@@H](Cc3ccccc3)N[C@]3(C(=O)Nc4ccccc43)[C@H]2C(=O)N1Cc1ccccc1 (racemic) [Compound 8, (±)-(3R,3′R,3a′R,6a′S)-3′,5′-Dibenzyl-2′,3′,3a′,6a′-tetrahydro-4′H-spiro [indoline-3,1′-pyrrolo[3,4-c]pyrrole]-2,4′,6′(5′H)-trione] | ~10000 nM | – |
| Cc1c(Cl)ccc2c1N(Cc1ccccc1)C(=O)[C@@]21[C@H]2C(=O)N(c3ccccc3)C(=O)[C@H]2[C@H]2CN(C(=O)OC(C)(C)C)CCN21 (racemic) [Compound 17, (±)-tert-butyl (3R,3a′R,3b′S,9a′S)-1-benzyl-6-chloro-7-methyl-1′,2,3′-trioxo-2′-phenyl-2′,3′,3a′,3b′,4′,6′,7′,9a′-octahydrospiro [indoline-3,9′-pyrrolo[3′,4′:3,4]pyrrolo[1,2-a]pyrazine]-5′(1′H)-carboxy late] | > 100000 nM | – |
| O=C1[C@H]2[C@@H](Cc3ccccc3)N[C@]3(C(=O)N(Cc4ccccc4)c4ccccc43)[C@H]2C(=O)N1c1ccccc1 (racemic) [Compound 12, (±)-(3R,3′R,3a′R,6a′S)-1,3′-Dibenzyl-5′-phenyl-2′,3′,3a′,6a′-tetrahydro-4′H-spiro[indoline-3,1′-pyrrolo[3,4-c]pyrrole]-2,4′,6′(5′H)-trione] | > 100000 nM | – |
| O=C(Cn1c2ccccc2c2nc3n(c(=O)c21)CCS3)N1CCCC1 [ML229] | – | active concentration [2]: ≥ 0.7 µM |
| Cc1c(Cl)ccc2c1NC(=O)[C@]21N[C@H](Cc2ccccc2)[C@@H]2C(=O)N(c3ccc(F)cc3)C(=O)[C@@H]21 (racemic) [Compound 1, (±)-(3R,3′R,3a′R,6a′S)-3′-benzyl-6-chloro-5′-(4-fluorophenyl)-7-methyl-2′,3′,3a′,6a′-tetrahydro-4′H-spiro[indoline-3,1′-pyrrolo[3,4-c]pyrrole]-2,4′,6′(5′H)-trione] | 11 ± 4 nM | cytotoxicity [3]: only weak cytotoxicity |
| COC(=O)CCCCCCCCC(=O)N1CCN2[C@H](C1)[C@@H]1C(=O)N(c3ccccc3)C(=O)[C@@H]1[C@@]21C(=O)Nc2c1ccc(Cl)c2C (racemic) [Compound 27, (±)-methyl 10-((3R,3a′R,3b′S,9a′S)-6-chloro-7-methyl-1′,2,3′-trioxo-2′-phenyl-2′,3′,3a′,3b′,4′,6′,7′,9a′-octahydrospiro [indoline-3,9′-pyrrolo[3′,4′:3,4]pyrrolo[1,2-a]pyrazin]-5′(1′H)-yl)-10-oxodecanoate] | 37.9 ± 9 nM | – |
| Cc1c(Cl)ccc2c1NC(=O)[C@@]21[C@H]2C(=O)N(c3ccccc3)C(=O)[C@H]2[C@H]2CN(C(=O)CCc3ccccc3)CCN21 (racemic) [Compound 29, (±)-(3R,3a′R,3b′S,9a′S)-6-chloro-7-methyl-2′-phenyl-5′-(3-phenylpropanoyl)-3a′,4′,5′,6′,7′,9a′-hexahydrospiro[indoline-3,9′-pyrrolo[3′,4′:3,4]pyrrolo[1,2-a]pyrazine]-1′,2,3′(2′H,3b′H)-trione] | 18.1 ± 4 nM | – |
| Cc1c(Cl)ccc2c1NC(=O)[C@@]21[C@H]2C(=O)N(c3ccccc3)C(=O)[C@H]2[C@H]2CNCCN21 (racemic) [Compound 26, (±)-(3R,3a′R,3b′S,9a′S)-6-chloro-7-methyl-2′-phenyl-3a′,4′,5′,6′,7′,9a′-hexahydrospiro[indoline-3,9′-pyrrolo[3′,4′:3,4]pyrolo[1,2-a]pyrazine]-1′,2,3′(2′H,3b′H)-trione] | ~10000 nM | – |
| Cc1c(Cl)ccc2c1NC(=O)[C@]21N[C@@H](Cc2ccccc2)[C@H]2C(=O)N(c3ccc(F)cc3)C(=O)[C@H]21 [CID 6584729, (1S,3R,3aR,6aS)-1-benzyl-6′-chloro-5-(4-fluorophenyl)-7′-methylspiro[1,2,3a,6a-tetrahydropyrrolo[3,4-c]pyrrole-3,3′-1H-indole]-2′,4,6-trione] | – | EC50 ([2]; enhancing the effect of fluconazole against CaCi-8, ref [68]): 120 nM |
| Cc1c(Cl)ccc2c1NC(=O)[C@]21[C@H]2C(=O)N(c3ccccc3)C(=O)[C@H]2[C@@H]2C[C@@H](OC(=O)c3ccccc3)CN21 [Compound 25a, (+)-(3S,3a′S,7′R,8a′S,8b′R)-6-chloro-7-methyl-1′,2,3′-tri oxo-2′-phenyl-2′,3′,3a′,6′,7′,8′,8a′,8b′-octahydro-1′H-spiro[indoline-3,4′-pyrrolo[3,4-a]pyrrolizin]-7′-yl benzoate] | – | activity under the conditions of the assay [1]: almost no activity |
| CC(C)(C)OC(=O)NCCCC[C@H]1N[C@]2(C(=O)Nc3ccccc32)[C@H]2C(=O)N(Cc3ccccc3)C(=O)[C@@H]12 (racemic) [Compound 10, (±)-tert-Butyl (4-((3R,3′R,3a′R,6a′S)-5′-benzyl-2,4′,6′-trioxo-3′,3a′,4′,5′, 6′,6a′-hexahydro-2′H-spiro[indoline-3,1′-pyrrolo[3,4-c]pyrrol]-3′-yl)butyl)carbamate] | > 100000 nM | – |
| Cc1c(Cl)ccc2c1NC(=O)[C@]21N[C@H](Cc2ccccc2)[C@@H]2C(=O)N(c3ccccc3)C(=O)[C@@H]21 (racemic) [Compound 13, (±)-(3R,3′R,3a′R,6a′S)-3′-Benzyl-6-chloro-7-methyl-5′-phenyl-2′,3′,3a′, 6a′-tetrahydro-4′H-spiro[indoline-3,1′-pyrrolo[3,4-c]pyrrole]-2,4′,6′ (5′H)-trione] | 1 ± 0.5 nM | – |
| O=C1[C@H]2[C@@H](Cc3c[nH]c4ccccc34)N[C@]3(C(=O)Nc4ccccc43)[C@H]2C(=O)N1Cc1ccccc1 (racemic) [Compound 9, (±)-(3R,3′R,3a′R,6a′S)-3′-((1H-Indol-3-yl)methyl)-5′-benzyl-2′,3′,3a′,6a′-tetrahydro-4′H-spiro[indoline-3,1′-pyrrolo[3,4-c]pyrrole]-2,4′,6′(5′H)-trione] | ~10000 nM | – |
| Cc1c(Cl)ccc2c1NC(=O)[C@@]21[C@H]2C(=O)N(c3ccccc3)C(=O)[C@H]2[C@H]2CN(C(=O)OC(C)(C)C)CCN21 (racemic) [Compound 14, (±)-tert-Butyl (3R,3a′R,3b′S,9a′S)-6-chloro-7-methyl-1′,2,3′-trioxo-2′-phenyl-2′,3′,3a′,3b′,4′,6′,7′,9a′-octahydrospiro[indoline-3,9′-pyrrolo[3′, 4′:3,4]pyrrolo[1,2-a]pyrazine]-5′(1′H)-carboxylate] | 5.6 ± 3 nM | – |
| O=C1[C@H]2[C@@H](Cc3ccccc3)N[C@]3(C(=O)N(Cc4ccccc4)c4ccccc43)[C@H]2C(=O)N1Cc1ccccc1 (racemic) [Compound 11, (±)-(3R,3′R,3a′R,6a′S)-1,3′,5′-Tribenzyl-2′,3′,3a′,6a′-tetrahydro-4′H-spi ro[indoline-3,1′-pyrrolo[3,4-c]pyrrole]-2,4′,6′(5′H)-trione] | > 10000 nM | – |
| Cc1ccc2c(c1C)NC(=O)[C@@]21[C@H]2C(=O)N(c3ccccc3)C(=O)[C@H]2[C@H]2CN(C(=O)OC(C)(C)C)CCN21 (racemic) [Compound 23, (±)-tert-Butyl (3R,3a′R,3b′S,9a′S)-6,7-dimethyl-1′,2,3′-trioxo-2′-phenyl-2′,3′,3a′,3b′,4′,6′,7′,9a′-octahydrospiro[indoline-3,9′-pyrrolo[3′,4′:3,4]pyrrolo[1,2-a]pyrazine]-5′(1′H)-carboxylate] | 5.7 ± 6 nM | – |
| Cc1c(Cl)ccc2c1NC(=O)[C@@]21[C@@H]2C(=O)N(c3ccccc3)C(=O)[C@@H]2[C@H]2C[C@@H](OC(=O)c3ccccc3)CN21 [Compound 25b, (−)-(3R,3a′R,7′R, 8a′R,8b′S)-6-chloro-7-methyl-1′,2,3′-trioxo-2′-phenyl-2′,3′,3a′,6′,7′,8′, 8a′,8b′-octahydro-1′H-spiro[indoline-3,4′-pyrrolo[3,4-a]pyrrolizin]-7′-yl benzoate] | – | activity under the conditions of the assay [1]: almost no activity |
| O=C(c1ccc(Cl)cc1)N1CCN(c2ccnc3cc(Cl)ccc23)CC1 [ML189] | – | active concentration [2]: ≥ 0.7 µM |
